ChEMBL document CHEMBL3774372, “Design, physico-chemical properties and biological evaluation of some new N-[(phenoxy)alkyl]- and N-{2-[2-(phenoxy)ethoxy]ethyl}aminoalkanols as anticonvulsant agents” (Bioorg Med Chem, 2016)

Key:
[1] = Displacement of [3H]alpha,beta-MeATP from rat urinary bladder P2X receptor
[2] = Displacement of [35S]dATPalpha S from rat cerebral cortex P2Y receptor; assay type: tissue-based
Procedure, shortened: (§1)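 Radioligand binding on rat cerebral cortex preparations: [35S]TBPS (GABA-gated Cl⁻ channel), [125I]apamin (SKCa), [3H]batrachotoxinin (Na⁺ site 2), [35S]dATPαS (P2Y), [3H]TCP (PCP), [3H]flunitrazepam (central BZD).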

[3] = Displacement of [3H]TCP from rat cerebral cortex PCP receptor; assay type: tissue-based; procedure, shortened: as §1
[4] = target: Muscarinic acetylcholine receptor M5 (Homo sapiens, UniProt P08912); experiment: Displacement of [3H]4-DAMP from human recombinant muscarinic M5 receptor expressed in CHO cells; assay type: cell-based
[5] = target: 5-hydroxytryptamine receptor 2B (Homo sapiens, UniProt P41595); experiment: Displacement of [125I](+/-)DOI from human recombinant 5-HT2B receptor expressed in CHO cells; assay type: cell-based
Chain of 5-hydroxytryptamine receptor 2B (P41595 whole entry): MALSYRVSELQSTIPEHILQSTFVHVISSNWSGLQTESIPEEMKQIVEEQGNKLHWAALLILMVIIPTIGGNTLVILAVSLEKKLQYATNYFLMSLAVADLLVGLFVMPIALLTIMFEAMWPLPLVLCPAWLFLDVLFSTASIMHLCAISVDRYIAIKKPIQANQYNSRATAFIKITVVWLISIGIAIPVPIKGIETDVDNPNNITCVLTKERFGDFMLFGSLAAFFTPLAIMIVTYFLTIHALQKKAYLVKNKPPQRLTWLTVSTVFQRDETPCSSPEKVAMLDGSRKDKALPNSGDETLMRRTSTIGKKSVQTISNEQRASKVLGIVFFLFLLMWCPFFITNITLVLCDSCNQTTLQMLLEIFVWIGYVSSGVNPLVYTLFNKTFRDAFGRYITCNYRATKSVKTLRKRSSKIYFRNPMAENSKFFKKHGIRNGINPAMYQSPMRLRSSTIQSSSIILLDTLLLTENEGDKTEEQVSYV

Chain of Muscarinic acetylcholine receptor M5 (P08912 whole entry): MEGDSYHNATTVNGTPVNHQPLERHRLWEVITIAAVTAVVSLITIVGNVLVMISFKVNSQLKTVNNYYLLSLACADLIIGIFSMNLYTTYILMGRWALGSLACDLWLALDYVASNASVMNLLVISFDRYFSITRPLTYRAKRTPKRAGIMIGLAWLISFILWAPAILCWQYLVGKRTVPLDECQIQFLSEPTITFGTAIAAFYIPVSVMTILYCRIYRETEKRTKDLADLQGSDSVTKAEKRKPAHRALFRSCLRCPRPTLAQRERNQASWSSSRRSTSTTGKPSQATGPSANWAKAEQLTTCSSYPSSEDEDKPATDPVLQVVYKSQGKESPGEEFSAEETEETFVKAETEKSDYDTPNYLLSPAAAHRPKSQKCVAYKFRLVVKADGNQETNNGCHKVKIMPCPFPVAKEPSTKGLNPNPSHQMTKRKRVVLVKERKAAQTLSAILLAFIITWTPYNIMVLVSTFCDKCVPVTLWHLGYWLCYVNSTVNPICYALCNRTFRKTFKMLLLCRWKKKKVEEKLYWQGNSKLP

Q: Which IC50 [1] does the source give for `Nc1ncnc2c1ncn2[C@@H]1O[C@H](COP(=O)(O)CP(=O)(O)OP(=O)(O)O)[C@@H](O)[C@H]1O` [DIPHOSPHOMETHYLPHOSPHONIC ACID ADENOSYL ESTER] here?
A: The IC50 was 1.9 nM.

Q: For `Nc1ncnc2c1ncn2[C@@H]1O[C@H](COP(O)(=S)OP(=O)(O)OP(=O)(O)O)[C@@H](O)[C@H]1O` (stereo not given in full), which IC50 [2] is on record?
A: The IC50 was 29 nM.

Q: Which IC50 [3] does the source give for `C[C@]12N[C@H](Cc3ccccc31)c1ccccc12` [DIZOCILPINE] here?
A: Its IC50 is 4.6 nM.

Q: With `C[N+]1(C)CCC(OC(=O)C(c2ccccc2)c2ccccc2)CC1` [4-DAMP] as the molecule, how does the IC50 [4] read?
A: Its IC50 is 0.32 nM.

Q: Which IC50 [5] does the source give for `COc1cc(CC(C)N)c(OC)cc1I` (racemic) here?
A: The IC50 was 2.5 nM.
